From ChEMBL document CHEMBL4689842, “EUbOPEN Chemogenomics Library wave 1” (2021)

Tested on: HEK-293T
Assay: Multiplex assay against HEK293T;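 as to Population Tubulin-Different-Phenotype (%): share of the cells with healthy nuclei that show this phenotype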
Format: toxicity, cell-based
Details: human
Procedure, shortened: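 Hoechst33342, BioTracker Green Microtubule Cytoskeleton Dye, MitoTracker Red and Annexin V Alexa Fluor 680 were added to live cells at seeding, and imaging on a CQ1 microscope at 37°C and 5% CO2 followed compound addition. Gating by CellPathfinder machine learning separated cells into Hoechst high-intensity objects or normal cells, then normal cells into healthy, pyknosed or fragmented nuclei, then pyknosed cells into mitotic or apoptotic. Per cents of healthy-nucleus cells are reported for the tubulin, mitochondrial-mass and membrane-permeability phenotypes.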

[1] = 12 h, 1 µM, compound concentration 1 uM, replicate 1
[2] = 12 h, 1 µM, compound concentration 1 uM, replicate 2
[3] = 12 h, 10 µM, compound concentration 10 uM, replicate 1
[4] = 12 h, 10 µM, compound concentration 10 uM, replicate 2
[5] = 24 h, 1 µM, compound concentration 1 uM, replicate 1
[6] = 24 h, 1 µM, compound concentration 1 uM, replicate 2
[7] = 24 h, 10 µM, compound concentration 10 uM, replicate 1
[8] = 24 h, 10 µM, compound concentration 10 uM, replicate 2
[9] = 48 h, 1 µM, compound concentration 1 uM, replicate 1
[10] = 48 h, 1 µM, compound concentration 1 uM, replicate 2
[11] = 48 h, 10 µM, compound concentration 10 uM, replicate 1
[12] = 48 h, 10 µM, compound concentration 10 uM, replicate 2

CCC(=O)O[C@]1(C(=O)SCF)[C@H](C)C[C@H]2[C@@H]3C[C@H](F)C4=CC(=O)C=C[C@]4(C)[C@@]3(F)[C@@H](O)C[C@@]21C [FLUTICASONE PROPIONATE]
Population Apoptotic (%) [1]: 51% | Population Fragmented Nuclei (%) [1]: 10% | Population Healthy Nuclei (%) [1]: 33% | Population Hoechst High Intensity Objects (%) [1]: 11% | Population Membrane Permeable-Phenotype (%) [1]: 0% | Population Mitochondria Different-Phenotype (%) [1]: 87% | Population Mitotic Cells (%) [1]: 48% | Population Normal (%) [1]: 88% | Population Pyknosed Nuclei (%) [1]: 56% | Population Tubulin-Different-Phenotype (%) [1]: 52% | Total Cell Count [1]: 253 | Population Apoptotic (%) [2]: 9% | Population Fragmented Nuclei (%) [2]: 4% | Population Healthy Nuclei (%) [2]: 46% | Population Hoechst High Intensity Objects (%) [2]: 2% | Population Membrane Permeable-Phenotype (%) [2]: 7% | Population Mitochondria Different-Phenotype (%) [2]: 13% | Population Mitotic Cells (%) [2]: 90% | Population Normal (%) [2]: 97% | Population Pyknosed Nuclei (%) [2]: 48% | Population Tubulin-Different-Phenotype (%) [2]: 19% | Total Cell Count [2]: 273 | Population Apoptotic (%) [3]: 68% | Population Fragmented Nuclei (%) [3]: 11% | Population Healthy Nuclei (%) [3]: 32% | Population Hoechst High Intensity Objects (%) [3]: 15% | Population Membrane Permeable-Phenotype (%) [3]: 1% | Population Mitochondria Different-Phenotype (%) [3]: 89% | Population Mitotic Cells (%) [3]: 31% | Population Normal (%) [3]: 84% | Population Pyknosed Nuclei (%) [3]: 56% | Population Tubulin-Different-Phenotype (%) [3]: 78% | Total Cell Count [3]: 203 | Population Apoptotic (%) [4]: 25% | Population Fragmented Nuclei (%) [4]: 4% | Population Healthy Nuclei (%) [4]: 27% | Population Hoechst High Intensity Objects (%) [4]: 6% | Population Membrane Permeable-Phenotype (%) [4]: 8% | Population Mitochondria Different-Phenotype (%) [4]: 54% | Population Mitotic Cells (%) [4]: 74% | Population Normal (%) [4]: 93% | Population Pyknosed Nuclei (%) [4]: 68% | Population Tubulin-Different-Phenotype (%) [4]: 60% | Total Cell Count [4]: 187 | Population Apoptotic (%) [5]: 59% | Population Fragmented Nuclei (%) [5]: 10% | Population Healthy Nuclei (%) [5]: 41% | Population Hoechst High Intensity Objects (%) [5]: 17% | Population Membrane Permeable-Phenotype (%) [5]: 6% | Population Mitochondria Different-Phenotype (%) [5]: 68% | Population Mitotic Cells (%) [5]: 40% | Population Normal (%) [5]: 82% | Population Pyknosed Nuclei (%) [5]: 48% | Population Tubulin-Different-Phenotype (%) [5]: 40% | Total Cell Count [5]: 273 | Population Apoptotic (%) [6]: 7% | Population Fragmented Nuclei (%) [6]: 3% | Population Healthy Nuclei (%) [6]: 67% | Population Hoechst High Intensity Objects (%) [6]: 1% | Population Mitochondria Different-Phenotype (%) [6]: 12% | Population Mitotic Cells (%) [6]: 92% | Population Normal (%) [6]: 98% | Population Pyknosed Nuclei (%) [6]: 29% | Population Tubulin-Different-Phenotype (%) [6]: 22% | Total Cell Count [6]: 322 | Population Apoptotic (%) [7]: 61% | Population Fragmented Nuclei (%) [7]: 15% | Population Healthy Nuclei (%) [7]: 33% | Population Hoechst High Intensity Objects (%) [7]: 15% | Population Membrane Permeable-Phenotype (%) [7]: 0% | Population Mitochondria Different-Phenotype (%) [7]: 80% | Population Mitotic Cells (%) [7]: 38% | Population Normal (%) [7]: 84% | Population Pyknosed Nuclei (%) [7]: 50% | Population Tubulin-Different-Phenotype (%) [7]: 67% | Total Cell Count [7]: 237 | Population Apoptotic (%) [8]: 44% | Population Fragmented Nuclei (%) [8]: 11% | Population Healthy Nuclei (%) [8]: 44% | Population Hoechst High Intensity Objects (%) [8]: 3% | Population Membrane Permeable-Phenotype (%) [8]: 8% | Population Mitochondria Different-Phenotype (%) [8]: 43% | Population Mitotic Cells (%) [8]: 55% | Population Normal (%) [8]: 96% | Population Pyknosed Nuclei (%) [8]: 44% | Population Tubulin-Different-Phenotype (%) [8]: 53% | Total Cell Count [8]: 226 | Population Apoptotic (%) [9]: 50% | Population Fragmented Nuclei (%) [9]: 14% | Population Healthy Nuclei (%) [9]: 50% | Population Hoechst High Intensity Objects (%) [9]: 14% | Population Membrane Permeable-Phenotype (%) [9]: 2% | Population Mitochondria Different-Phenotype (%) [9]: 34% | Population Mitotic Cells (%) [9]: 50% | Population Normal (%) [9]: 85% | Population Pyknosed Nuclei (%) [9]: 35% | Population Tubulin-Different-Phenotype (%) [9]: 28% | Total Cell Count [9]: 348 | Population Apoptotic (%) [10]: 9% | Population Fragmented Nuclei (%) [10]: 4% | Population Healthy Nuclei (%) [10]: 81% | Population Hoechst High Intensity Objects (%) [10]: 2% | Population Membrane Permeable-Phenotype (%) [10]: 5% | Population Mitochondria Different-Phenotype (%) [10]: 3% | Population Mitotic Cells (%) [10]: 90% | Population Normal (%) [10]: 97% | Population Pyknosed Nuclei (%) [10]: 13% | Population Tubulin-Different-Phenotype (%) [10]: 23% | Total Cell Count [10]: 621 | Population Apoptotic (%) [11]: 67% | Population Fragmented Nuclei (%) [11]: 15% | Population Healthy Nuclei (%) [11]: 51% | Population Hoechst High Intensity Objects (%) [11]: 12% | Population Membrane Permeable-Phenotype (%) [11]: 10% | Population Mitochondria Different-Phenotype (%) [11]: 60% | Population Mitotic Cells (%) [11]: 32% | Population Normal (%) [11]: 87% | Population Pyknosed Nuclei (%) [11]: 33% | Population Tubulin-Different-Phenotype (%) [11]: 55% | Total Cell Count [11]: 278 | Population Apoptotic (%) [12]: 28% | Population Fragmented Nuclei (%) [12]: 7% | Population Healthy Nuclei (%) [12]: 74% | Population Hoechst High Intensity Objects (%) [12]: 5% | Population Membrane Permeable-Phenotype (%) [12]: 9% | Population Mitochondria Different-Phenotype (%) [12]: 22% | Population Mitotic Cells (%) [12]: 71% | Population Normal (%) [12]: 94% | Population Pyknosed Nuclei (%) [12]: 18% | Population Tubulin-Different-Phenotype (%) [12]: 52% | Total Cell Count [12]: 330
